# According to ChEMBL document CHEMBL3232756, “Synthesis and biological evaluation of N-dehydrodipeptidyl-N,N'-dicyclohexylurea analogs” (Eur J Med Chem, 2014):
# How the values were obtained:
# [1] = test system: Mus musculus; assay: Analgesic activity in Swiss albino mouse assessed as inhibition of acetic acid-induced writhing response at 100 mg/kg, po administered 1 hr before acetic acid challenge after 5 mins; format: functional
# [2] = test system: Brain; assay: Antioxidant activity against lipid peroxidation in Wister rat brain homogenates assessed as thiobarbituric acid reactive substance formation after 30 mins by spectrophotometer analysis; format: functional, tissue-based; details: 0.5 h
# Summary of the method: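 Whole brain minus cerebellum from overnight-fasted rats of either sex, 200–220 g. Homogenized 10% w/v in 0.15 M KCl and spun at 800 rpm for 10 min. Reaction incubated 37 °C for 30 min, then TBA:TCA (1:1) and BHT added, heated 80 °C for 20 min, cooled, centrifuged, A532 read.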
# [3] = Antioxidant activity assessed as trolox equivalents of cupric reducing antioxidant capacity after 30 mins; format: functional
# Summary of the method: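 Mix of 1 ml CuCl2 (10 mM), 1 ml ethanolic neocuproine (7.5 mM), 1 ml ammonium acetate buffer (pH 7.0, 1 M), 1 ml compound or standard solution and 0.1 ml water, total 4.1 ml. A450 read after 30 min against reagent blank. TEAC = ε test/ε Trolox.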
# [4] = Antioxidant activity assessed as hydroxyl radical scavenging activity after 15 mins; format: functional
# Summary of the method: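 Deoxyribose degradation mix: 2-deoxy-2-ribose 2.8 mM, KH2PO4–KOH 20 mM pH 7.4, FeCl3, EDTA, H2O2 1.0 mM, ascorbic acid, plus compound in methanol. Incubated 1 h at 37 °C. A 0.5 ml aliquot taken with 1 ml 2.8% TCA and 1 ml 1% TBA, heated 90 °C for 15 min, cooled, A532 read. % inhibition against blank.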
# [5] = Cytotoxicity against brine shrimps larvae assessed as mortality after 24 hrs; format: organism-based; details: artemia, in vivo; read-out: ED50
# Summary of the method: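 Shrimp eggs were hatched in filtered artificial sea water (38 g sea salt/L) in a divided tank. Larvae were exposed in vials at several concentrations under a lamp, and survivors were counted 24 h later. ED50 and 95% confidence intervals were derived from % larvae surviving by Finney probit analysis.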
# [6] = test system: Radical scavenging activity; assay: Antioxidant activity assessed as DPPH radical scavenging activity after 20 to 30 mins; format: functional
# Summary of the method: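 Test solution (2 ml at 25, 50, 75, 100, 125) mixed with 2 ml ethanolic DPPH, held in the dark at ambient temperature 20–30 min, then A517 read against an ethanol blank. Tocopherol used as standard. % scavenging = (Acontrol−Atest)/Acontrol×100, run in triplicate. IC50 read graphically from the % scavenging versus concentration plot.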
# [7] = test system: Aspergillus niger; assay: Antimicrobial activity against Aspergillus niger MTCC 292 at 0.02 ml of 1 mg/ml after 24 hrs by cup plate method; format: functional; details: MTCC 292, 24 h, read-out: DIZ
# Summary of the method: (§1)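 Cup-plate diffusion on Mueller-Hinton/nutrient agar swab-streaked with suspension, 6 mm cups bored. Each compound at 1 mg/ml in DMSO, 0.02 ml per cup; DMSO as solvent control. Amoxicillin for bacteria and fluconazole for fungi at 200 and 500 respectively as references. Incubation 37 °C for 24 h. Inhibition zone diameter in mm, triplicate, mean ± SD.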
# [8] = test system: Mus musculus; assay: Acute toxicity in Swiss albino mouse assessed as gross behavioral changes up to 1500 mg/kg, po; format: organism-based; set-up: dose 1500 mg/kg, route oral; details: in vivo
# Summary of the method: (§2)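 Swiss albino mice (6–8 weeks, 25–30 g) were dosed orally at 500, 1000 or 1500 mg/kg, following OECD guidelines. Body weight, food and water intake, behavioural patterns and mortality were recorded and compared with a control group.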
# [9] = test system: Bacillus subtilis; assay: Antimicrobial activity against Bacillus subtilis MTCC 441 at 0.02 ml of 1 mg/ml after 24 hrs by cup plate method; format: functional; details: MTCC 441, 24 h, read-out: DIZ; summary of the method: as §1
# [10] = test system: Staphylococcus aureus; assay: Antimicrobial activity against Staphylococcus aureus MTCC 96 at 0.02 ml of 1 mg/ml after 24 hrs by cup plate method; format: functional; details: MTCC 96, 24 h, read-out: DIZ; summary of the method: as §1
# [11] = test system: Escherichia coli; assay: Antimicrobial activity against Escherichia coli ESS 2231 at 0.02 ml of 1 mg/ml after 24 hrs by cup plate method; format: functional; details: ESS 2231, 24 h, read-out: DIZ; summary of the method: as §1
# [12] = test system: Rattus norvegicus; assay: Antiinflammatory activity in Wister rat assessed as inhibition of carrageenan-induced paw edema at 100 mg/kg, po administered 1 hr before carrageenan challenge measured after 3 hrs by plethysmograph analysis; format: functional
# Summary of the method: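 Rats of either sex, 150–220 g, food withheld 4 h. Compound or diclofenac sodium 100 mg/kg p.o., or 0.5% sodium CMC at 10 ml/kg as vehicle control, given 1 h before 0.05 ml of 1% carrageenan subplantar into the right hind paw. Paw volume read by water-displacement plethysmograph at 0, 30, 60, 120 and 180 min. % edema inhibition = 100(1−Vt/Vc); n=5, control n=6; ANOVA/Dunnett.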
# [13] = test system: Mus musculus; assay: Acute toxicity in Swiss albino mouse assessed as mortality up to 1500 mg/kg, po; format: organism-based; set-up: dose 1500 mg/kg, route oral; details: in vivo; summary of the method: as §2
# [14] = test system: Pseudomonas aeruginosa; assay: Antimicrobial activity against Pseudomonas aeruginosa MTCC 1688 at 0.02 ml of 1 mg/ml after 24 hrs by cup plate method; format: functional; details: MTCC 1688, 24 h, read-out: DIZ; summary of the method: as §1
# [15] = test system: Candida albicans; assay: Antimicrobial activity against Candida albicans MTCC 227 at 0.02 ml of 1 mg/ml after 24 hrs by cup plate method; format: functional; details: MTCC 227, 24 h, read-out: DIZ; summary of the method: as §1
SMILES,inhibition in vivo at 100 mg/kg [1],IC50 [2],TEAC (Trolox equivalents) [3],IC50 [4],LC50 at 24 h [5],IC50 [6],zone of inhibition at 1000 µg/mL [7],Activity [8],zone of inhibition at 1000 µg/mL [9],zone of inhibition at 1000 µg/mL [10],zone of inhibition at 1000 µg/mL [11],inhibition in vivo at 100 mg/kg [12],Activity [13],zone of inhibition at 1000 µg/mL [14],zone of inhibition at 1000 µg/mL [15]
CC(=O)Oc1ccccc1C(=O)O [ASPIRIN],63.1%,,,,,,,,,,,,,,
Cc1cc(C(C)(C)C)c(O)c(C(C)(C)C)c1 [BUTYLATED HYDROXYTOLUENE],,57.8 µM,,,,,,,,,,,,,
O=C1O[C@H]([C@@H](O)CO)C(O)=C1O [ASCORBIC ACID],,,2.63,49.9 µM,,,,,,,,,,,
O=C(NCC(=O)N(C(=O)NC1CCCCC1)C1CCCCC1)/C(=C\c1ccccc1)NC(=O)c1ccccc1,54%,58.8 µM,0.89,57.1 µM,6.02 µg/mL,49.8 µM,19.1 mm,Non-toxic,19.2 mm,18.1 mm,20.2 mm,35.5%,Non-toxic,19.4 mm,20.7 mm
COc1ccc(/C=C(/NC(=O)c2ccccc2)C(=O)NC(CS)C(=O)N(C(=O)NC2CCCCC2)C2CCCCC2)cc1 (stereo unspecified),36%,127 µM,2.91,97.2 µM,,88.7 µM,20.3 mm,Non-toxic,20.1 mm,19.2 mm,16.4 mm,31.5%,Non-toxic,17.7 mm,19.8 mm
COc1cc([C@@H]2c3cc4c(cc3[C@H](O)[C@H]3COC(=O)[C@H]23)OCO4)cc(OC)c1OC [PODOFILOX],,,,,3.77 µg/mL,,,,,,,,,,
CC(C)c1ccc(/C=C(/NC(=O)c2ccccc2)C(=O)NC(CS)C(=O)N(C(=O)NC2CCCCC2)C2CCCCC2)cc1 (stereo unspecified),58.5%,92.8 µM,2.36,82.2 µM,16.7 µg/mL,74.7 µM,14.4 mm,Non-toxic,15.2 mm,12.9 mm,11.8 mm,28.2%,Non-toxic,15.4 mm,12.2 mm
Cc1ccc(/C=C(/NC(=O)c2ccccc2)C(=O)NCC(=O)N(C(=O)NC2CCCCC2)C2CCCCC2)cc1,48.8%,127 µM,1.24,101 µM,,71.9 µM,14.5 mm,Non-toxic,13.2 mm,15.5 mm,13.3 mm,23.9%,Non-toxic,17.6 mm,13.4 mm
O=C(NCC(=O)N(C(=O)NC1CCCCC1)C1CCCCC1)/C(=C\c1ccc(Cl)cc1)NC(=O)c1ccccc1,27.6%,96.8 µM,0.93,83.7 µM,,83.7 µM,13.5 mm,Non-toxic,13.5 mm,11.8 mm,16.3 mm,15.2%,Non-toxic,9.2 mm,12.7 mm
COc1ccc(/C=C(/NC(=O)c2ccccc2)C(=O)NCC(=O)N(C(=O)NC2CCCCC2)C2CCCCC2)cc1,39.6%,108 µM,1.24,92.7 µM,,92.7 µM,18.8 mm,Non-toxic,11.3 mm,14.3 mm,15.8 mm,12%,Non-toxic,10.3 mm,19.6 mm
COc1cc(/C=C(/NC(=O)c2ccccc2)C(=O)NC(CS)C(=O)N(C(=O)NC2CCCCC2)C2CCCCC2)ccc1O (stereo unspecified),48%,81.6 µM,3.6,92.8 µM,,,19.3 mm,Non-toxic,20.2 mm,22.1 mm,24.6 mm,38.4%,Non-toxic,20.8 mm,20.4 mm
O=C(NC(CS)C(=O)N(C(=O)NC1CCCCC1)C1CCCCC1)/C(=C\c1ccc(F)cc1)NC(=O)c1ccccc1 (stereo unspecified),42%,74.7 µM,3.6,51 µM,,58.8 µM,18.2 mm,Non-toxic,14.5 mm,11.4 mm,14.3 mm,25%,Non-toxic,16.6 mm,17.1 mm
O=C(NCC(=O)N(C(=O)NC1CCCCC1)C1CCCCC1)/C(=C\c1ccc(F)cc1)NC(=O)c1ccccc1,22%,97.2 µM,1.22,88.7 µM,,88.7 µM,20.8 mm,Non-toxic,20.1 mm,19.3 mm,16.5 mm,20.6%,Non-toxic,17.6 mm,19.2 mm
Cc1ccc(/C=C(/NC(=O)c2ccccc2)C(=O)NC(CS)C(=O)N(C(=O)NC2CCCCC2)C2CCCCC2)cc1 (stereo unspecified),41.2%,113 µM,2.36,66.3 µM,,84 µM,15.4 mm,Non-toxic,15.8 mm,16.8 mm,22.7 mm,35.5%,Non-toxic,18.4 mm,14.2 mm
CC(C)c1ccc(/C=C(/NC(=O)c2ccccc2)C(=O)NCC(=O)N(C(=O)NC2CCCCC2)C2CCCCC2)cc1,47.4%,60.4 µM,1.19,60.4 µM,,61 µM,21.2 mm,Non-toxic,18.4 mm,16.4 mm,18.1 mm,26%,Non-toxic,17.3 mm,13.1 mm
O=C(O)Cc1ccccc1Nc1c(Cl)cccc1Cl [DICLOFENAC SODIUM],,,,,,,,,,,,66.8%,,,
